This experiment deals with D(2) dopamine receptor (Rattus norvegicus, UniProt P61169). Put plainly: In vitro for the binding affinity against dopamine receptor D2 by using [3H](-)-sulpiride as radioligand in rat striatum. It counts as tissue-based. Summed up: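 Displacement of [³H]-(-)-sulpiride from rat striatal homogenates. Values are reported as -log₁₀(IC₅₀), the mean of two to three independent determinations. Values without error limits are the mean of two independent experiments.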

pIC50: −log10 of the molar value.

D(2) dopamine receptor, sequence (P61169 whole entry): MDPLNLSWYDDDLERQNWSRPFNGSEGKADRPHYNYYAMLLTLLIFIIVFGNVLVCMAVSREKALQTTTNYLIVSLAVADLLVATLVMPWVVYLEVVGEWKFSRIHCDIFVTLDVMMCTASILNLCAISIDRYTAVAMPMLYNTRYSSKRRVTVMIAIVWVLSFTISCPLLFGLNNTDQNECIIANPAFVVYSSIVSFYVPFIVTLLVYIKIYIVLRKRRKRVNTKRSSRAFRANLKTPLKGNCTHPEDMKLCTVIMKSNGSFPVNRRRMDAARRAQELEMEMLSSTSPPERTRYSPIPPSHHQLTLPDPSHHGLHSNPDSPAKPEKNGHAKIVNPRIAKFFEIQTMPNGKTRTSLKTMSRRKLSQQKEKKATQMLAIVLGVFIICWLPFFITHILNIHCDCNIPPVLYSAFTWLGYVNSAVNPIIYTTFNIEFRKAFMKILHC

In the case of `c1ccc2c(c1)CCC21CCN(CC2CCCCC2)CC1`, the negative logarithm of the IC50 (pIC50) was 5.18.

For the molecule `c1ccc2c(c1)CCCC21CCN(CC2CCCCC2)CC1`, the negative logarithm of the IC50 (pIC50) was 5.71.

Molecule `CCCCCCN1CCC2(CCCc3ccccc32)CC1` had a pIC50 of 5.69.

`COc1ccc(CN2CCC3(CCCc4ccccc43)CC2)cc1`: the pIC50 is 6.92.

In turn, `Cc1ccc(CN2CCC3(CCCc4ccccc43)CC2)cc1` gave a pIC50 of 6.76.

Consider `CCCCN1CCC2(CCCCc3ccccc32)CC1`, for which the negative-log IC50 (pIC50) is 5.60.

Molecule `c1ccc(CN2CCC3(CCCCc4ccccc43)CC2)cc1` had a pIC50 of 5.43.

`CCCCCCN1CCC2(CCc3ccccc32)CC1` showed a pIC50 of 5.26.

On to `COc1ccc(CN2CCC3(CCc4ccccc43)CC2)cc1`, for which the negative-log IC50 (pIC50) is 6.21.

With `CCCCN1CCC2(CCc3ccccc32)CC1`, the pIC50 was 5.40.

On to `CCCCN1CCC2(CCCc3ccccc32)CC1`, for which the pIC50 is 4.96.

As to `CC(C)=CCN1CCC2(CCc3ccccc32)CC1`, the negative-log IC50 (pIC50) was 4.77.

With `c1ccc(CN2CCC3(CCc4ccccc43)CC2)cc1`, the pIC50 was 6.05.

For the molecule `CC(C)=CCN1CCC2(CCCc3ccccc32)CC1`, the pIC50 is 5.26.

As a reminder, the pIC50 is the negative decadic logarithm of the IC50, by convention in mol/L.

The values are drawn from ChEMBL document CHEMBL1126060, “Spiropiperidines as high-affinity, selective sigma ligands” (J Med Chem, 1992).
